SUMO Mot1 rescue = yeast Mot1-301 growth rescue at high temperature, primary screen, SUMOylation pathway inhibitor project, S. cerevisiae, ATP luminescence, 38.5C; growth rescue, % at 18.8 µM; S. cerevisiae Mot1-301 growth rescue; percent above DMSO median, 100 means doubled; 320,000 compounds, 1% hits;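 active = every valid replicate shows activation above 250% relative to neutral control wells; inactive = the rest, any valid replicate at or below 250%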;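 also: OY570 slx delta 5 strain wells were the positive control but not used for scaling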
RTF Ca sens inh = cardiac RTF calcium sensitivity inhibitors, primary screen, biochemical, IANBD-TnC fluorescence, EC70 calcium; Troponin I, cardiac muscle (Homo sapiens) + Troponin T, cardiac muscle (Homo sapiens) + …; IANBD-labeled cardiac RTF, Ca2+ fluorescence; inhibition, % at 7.15 µM; 340,000 compounds, 0.12% hits;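 active = inhibition above the mean inhibition of all tested compounds plus 3 SD, cut at about 17% in these data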;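 also: assay run at fixed EC70 calcium of 1.6 mM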
cardiac RTF act = cardiac RTF calcium sensitivity activators, primary screen, biochemical, IANBD-TnC fluorescence, EC20 calcium. Troponin I, cardiac muscle (Homo sapiens) + Troponin T, cardiac muscle (Homo sapiens) + …. IANBD-labeled TnC RTF fluorescence at EC20 calcium; 0% EC20 calcium, 100% full calcium. activation, % at 7.2 µM. 340,000 compounds, 0.24% hits. AID 493008, 2010;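 active = activation above the mean over all tested compounds plus 3 SD, cut at about 30% in these data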;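 also: rise in fluorescence read as greater calcium sensitivity of cardiac thin filaments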
Efflux pump inh = inhibitors of Candida efflux pumps in yeast, primary screen, S. cerevisiae, Nile Red, multiplex | S. cerevisiae Candida pump triplex | inhibition, % at 10 µM | 330,000 compounds, 0.44% hits | AID 485275, 2010;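 active = plate passing quality check with inhibition over a set limit, or well fluorescence over plate mean plus 4 SD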;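 also: Nile Red retained in pooled yeast measured as flow cytometry median fluorescence; 0% = buffer negative control and 100% = Enniatin B positive control; higher means more Nile Red kept so more efflux inhibition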
UCH37 DUB inh = inhibitors of human UCH37 deubiquitinase, primary screen, biochemical, Ub-AMC cleavage, fluorescence; purified proteasome/UCH37; Ubiquitin carboxyl-terminal hydrolase isozyme L5 (Homo sapiens), Q9Y5K5; inhibition, % (no concentration beside the values); 330,000 compounds, 0.33% hits;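 active = mean inhibition over replicate wells above about 20%, limit read from the data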;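 also: 0% = compound-free wells with enzyme and 100% = wells lacking proteasome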
Target sequence (Q9Y5K5 whole entry, looked up): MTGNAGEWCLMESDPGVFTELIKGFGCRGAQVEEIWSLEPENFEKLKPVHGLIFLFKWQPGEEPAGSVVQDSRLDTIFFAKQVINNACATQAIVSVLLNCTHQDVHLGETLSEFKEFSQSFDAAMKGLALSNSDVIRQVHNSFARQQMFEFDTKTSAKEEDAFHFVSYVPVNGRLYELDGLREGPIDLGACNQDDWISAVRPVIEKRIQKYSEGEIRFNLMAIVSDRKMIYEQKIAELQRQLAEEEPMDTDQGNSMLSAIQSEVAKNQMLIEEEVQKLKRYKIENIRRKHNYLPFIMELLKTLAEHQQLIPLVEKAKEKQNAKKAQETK
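system = Proteasome-associated human UCH37 deubiquitinase | amount = 0.15 nM proteasome as dispensed | medium = pH 7.4 Tris-HCl (50 mM) with ovalbumin, ATP-MgCl2, DTT | incubation = 30 min preincubation with enzyme, 25 min cleavage at room temperature | detection = AMC fluorescence 355/460 nm | read-out basis = percent inhibition | controls = no-proteasome and no-compound wells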
ARNT-TACC3 inh = disruptors of ARNT/TACC3 protein interaction, primary screen, biochemical, AlphaScreen, single concentration; Transforming acidic coiled-coil-containing protein 3 (Homo sapiens), Q9Y6A5; AlphaScreen His-ARNT PAS-B/GST-TACC3 binding, luminescence; TACC3 fragment carries E629A point mutation; inhibition, % at 9.99 µM; 390,000 compounds, 0.66% hits; AID 623870, 2012;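 active = mean inhibition of replicates at least 50% and at least half of replicates each reaching 50%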;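 also: 0% = complete ARNT plus TACC3 wells and 100% = ARNT alone without TACC3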
Mot1 SUMO dose = growth restoration of Mot1-301 yeast on galactose, dose response, SUMO pathway inhibitor project, whole organism, S. cerevisiae, ATP luminescence, cherry-picked samples. shares compounds with SUMO Mot1 rescue. S. cerevisiae Mot1-301 galactose growth, 24 h; -100 = growth of slx-deleted rescue strain. growth activity, percent, % at 42 µM. 2,300 tested, under 10 active;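 active = Signal drops as the depositor expects, and the fitted half-maximal dose is no more than ten times the top valid tested dose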;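 also: more negative values mean stronger growth rescue toward the control strain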
Active calls of the source: *; i = inactive; · = not tested or not shown; + = active, no number. An excerpt weighted towards active compounds, which were near 2.1% of everything screened.

SMILES	SUMO Mot1 rescue	RTF Ca sens inh	cardiac RTF act	Efflux pump inh	UCH37 DUB inh	ARNT-TACC3 inh	Mot1 SUMO dose
Cc1ccc(NC2=CC(=NS(=O)(=O)c3cccs3)c3ccccc3C2=O)cc1C	·	·	·	·	4	·	·
O=[N+]([O-])c1ccc(C=NN/C(=N/c2ccccn2)c2ccccn2)cc1	·	·	·	·	10	·	·
CCOC(=S)SCC(=O)Nc1nc(C)c(C)s1	·	-6	-3	0	8	6	·
COc1ccccc1/C=C/C=NNC(=O)c1ccncc1	·	·	·	·	12	·	·
CC(=O)N1CCC2(CC1)CC(=O)c1cc(OCC(=O)N3CCCC3)ccc1O2	488*	7	-3	0	·	44	1
COc1ccccc1N1CCN(C(=O)c2ccc(N3CCCCS3(=O)=O)cc2)CC1	607*	2	-1	0	1	-2	1
CCN(CC)c1ncnc2ccc(Br)cc12	410*	-26	5	0	7	1	0
CCc1cc(CC)c(C=NNC(N)=O)c(CC)c1	·	·	·	·	4	·	·
N=c1c2c(n(Cc3ccc(Cl)c(Cl)c3)c3c1CCC3)CCCC2	+	-2	1	0	5	3	0
CC1CCCC(C)N1CCCNC(=O)c1csc2c1CCCCC2 (centres undefined)	459*	-6	9	0	2	-1	1
N#C[C@H]1[C@@H](c2ccc(C#Cc3ccccc3F)cc2)[C@@H](CO)N1C(=O)C1CCCCC1	·	·	·	·	·	12	·
CC(=NNc1ncc(Cl)cc1Cl)c1cccs1	·	·	·	·	8	·	·
C[n+]1c(-c2ccccc2)cc2c(=Cc3ccccc3)c3ccccc3n21	·	-1	-4	·	·	24	·
COc1ccc(CCNC(=O)C/C(C)=N/NC(=O)COc2ccc(C)cc2Br)cc1OC	904*	7	-6	0	·	4	0
O=C(CSc1nc2ccccc2[nH]1)NCc1ccco1	1	-5	0	0	4	-3	·
C[C@@H]1CCCCO[C@@H](CN(C)C(=O)NC2CCCCC2)[C@H](C)CN([C@H](C)CO)C(=O)c2cc(NC(=O)C3CCCCC3)ccc2O1	·	·	·	·	·	-4	·
Nc1nnnn1CC(=O)N/N=C/c1cccs1	627*	-6	3	0	·	-8	0
Cc1nc2ccccc2c2ncccc12	613*	-4	-6	0	4	-2	-1
CN(C)CCNC(=O)c1c(O)c2c([nH]c1=O)CCCC2	630*	0	2	0	2	-1	0
Fc1ccc(C=Nn2c(C3CCCCC3)n[nH]c2=S)cc1	·	·	·	·	1	·	·
COc1ccccc1CNC(=O)C1CCC(CNS(=O)(=O)c2ccc(F)cc2)CC1 (centres undefined)	412	-4	-5	0	1	28	·
Cc1cc(C)c(NC(=O)COC(=O)c2cccc3c2C(=O)c2ccccc2C3=O)c(C)c1	-4	4	-2	1	4	2	·
COc1cccc(C(=O)NCc2ccc(-c3nc4ccccc4s3)cc2)c1	375*	-2	9	0	-1	-5	0
Cc1ccc(C)c(NC(=O)COC(=O)c2ccc3c(c2)OCO3)c1	975*	-5	2	0	5	-5	0
O=C(C(=NNc1ccc([N+](=O)[O-])cc1)Sc1nnnn1-c1ccccc1)c1ccccc1	·	·	·	·	6	·	·
SMILES	SUMO Mot1 rescue	RTF Ca sens inh	cardiac RTF act	Efflux pump inh	UCH37 DUB inh	ARNT-TACC3 inh	Mot1 SUMO dose
COc1ccccc1C=NNC(=O)c1cccc(OC(F)(F)C(F)F)c1	·	·	·	·	-2	·	·
CCC(=NO)c1c(O)c2c(n(-c3ccccc3)c1=O)CCCC2	·	·	·	·	1	·	·
Fc1ccc(CNc2ncccn2)cc1	-6	12	-2	0	2	26	·
CCN(CC)c1ccc2c(C)c(CN3CCOCC3)c(=O)oc2c1	+	1	0	0	i	-21	-1
O=C(O)C1C2CCC(C2)C1C(=O)Nc1cccc([N+](=O)[O-])c1 (centres undefined)	-10	-4	2	0	2	9	·
O=C(O)CC(NC(=O)OCc1ccccc1)c1ccc(Br)cc1 (centres undefined)	585*	-9	-6	0	-3	·	0
O=C(N[C@H]1CC[C@@H](CCn2cc(-c3ccc(F)cc3)nn2)O[C@H]1CO)c1cnccn1	·	·	·	·	·	-8	·
O=C(CSC(=S)N1CCCC1)c1ccccc1	111	8	-1	0	0	-1	·
CCOC(=O)c1cnc2c(C)c(Cl)ccc2c1NCCCN1CCOCC1	-6	4	-11	0	-1	-1	·
O=C(NN=Cc1cccs1)c1cc(-c2ccncc2)nc2ccccc12	·	·	·	·	6	·	·
CC(/C=C/c1ccccc1)=NNC(=O)CCc1ccccc1	·	·	·	·	7	·	·
CCC(=NNC(=O)c1csc(C)c1C)c1cccs1	·	·	·	·	6	·	·
CC1CCN(C(=O)c2[nH]cnc2C(=O)NCC(=O)OCc2ccccc2)CC1	790*	4	-1	0	·	-5	0
O=C(Nc1ccc(F)cc1F)N1CCCN(c2ccc(C(F)(F)F)cn2)CC1	548*	-1	-7	0	2	-6	-1
CC1CN(CCCOc2ccc([N+](=O)[O-])cc2)CC(C)O1 (centres undefined)	463*	-3	4	0	7	-4	1
COc1ccc2c(Cl)c(C(=O)NN3CCN(C)CC3)sc2c1	587*	8	-1	0	2	4	-1
COc1cc(C=NNC(=O)c2ccc(CSc3nncn3C)cc2)cc(OC)c1O	·	·	·	·	8	·	·
O=C(CCCC(=O)N(CC(=O)NC1CCCC1)c1cccc(F)c1)Nc1ccccn1	362*	1	-1	0	0	-8	1
COc1ccc(C=NNC(=O)C(C)n2cnc3ccccc3c2=O)cc1 (centres undefined)	·	·	·	·	2	·	·
COc1ccc2cc3c(N)nn(C(=O)c4ccccc4Cl)c3nc2c1	501*	-5	0	0	8	29	0
CCc1ccc2c(c1)C(c1ccc([N+](=O)[O-])cc1)=NNC(c1ccc(C)cc1)=N2	407*	-11	8	0	6	3	0
O=C(NCCCN1CCC(Cc2ccccc2)CC1)C1CCN(S(=O)(=O)N2CCC3(CC2)OCCO3)CC1	-3	7	-1	0	2	-1	·

Screening data deposited in PubChem by several laboratories.
